# Laboratory results as given in PubChem BioAssay AID504789 (Broad Institute, 2011).
# Results filed as inconclusive are left out. The source made the active and inactive calls.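 Rule for the calls: active = compound whose fitted half-maximal dose lies within ten times its top tested dose in every test run, killing cells; inconclusive = test runs disagree, or a run gives an unclear call; inactive = every test run inactive.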
# Tested on: not listed separately
# Test: HMLE_sh_eGFP viability loss – cell-based, luminescence, dry powder, set 7, counter-screen for breast cancer stem cell project, dose response (AID 504789)
# Conditions: HMLE_sh_eGFP viability, CellTiter-Glo luminescence, 72 h; at 19.5 µM (top of the series)
# Summary of the method: (§1)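 Material: HMLE_sh_eGFP control cell line (HMLE cells with shRNA against eGFP) / Quantity: 2000 cells per well / Buffer or medium: serum-free growth medium / Times: about 70–74 h compound exposure, 37 °C / Signal: ATP luminescence with CellTiter-Glo diluted 1:3 in PBS / Control set: DMSO neutral control and 160 µM puromycin positive control, every plate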
row,SMILES,"activity change, negative = cytotoxicity"
1,O=C(COc1c(Cl)cc(Cl)cc1Cl)N/N=C/c1ccc[nH]1,17.5% (inactive)
2,Cc1cccc(/C=C/C(=O)NC2=NCCS2)c1,23.8% (inactive)
3,O=C(COc1ccc(Cl)cc1Cl)NC1=NCCS1,-6.79% (inactive)
4,CC(C)c1ccc(C#CC(=O)NC2=NCCS2)cc1,6.05% (inactive)
5,COc1cc(OC(C)C)ccc1/C=C/C(=O)NC1=NCCS1,25% (inactive)
6,N#Cc1ccccc1/C=C/C(=O)NC1=NCCS1,5.88% (inactive)
7,CC(C)c1ccc(/C=C/C(=O)N2CC(F)(F)C2)cc1,11.1% (inactive)
8,Cc1ccnc(NCc2ccc(C(=O)Nc3nc(C)cs3)o2)c1,-1.56% (inactive)
9,O=C(O)COc1ccc(Cl)cc1Cl,-6.56% (inactive)
10,N#Cc1cccc(/C=C/C(=O)NC2=NCCS2)c1,-7.41% (inactive)
11,O=C(COc1ccc(Cl)cc1Cl)N/N=C/c1ccccc1,11.1% (inactive)
12,Cc1csc(NC(=O)c2cccc(CNc3ccccn3)c2)n1,-7.38% (inactive)
13,O=C(c1ccc(COc2ccccc2)o1)N1CC(F)(F)C1,13.3% (inactive)
14,Cc1csc(NC(=O)c2ccc(COc3cccnc3)o2)n1,17.4% (inactive)
15,O=C(COc1ccc(Cl)cc1Cl)Nc1nccs1,0.602% (inactive)
16,O=C(COc1ccc(Cl)cc1Cl)n1ccc(-c2ccc[nH]2)n1,27.2% (inactive)
17,CCc1ccc(/C=C/C(=O)NC2=NCCS2)cn1,-2.79% (inactive)
18,O=C(c1ccc(COc2ccccc2)o1)n1ccc(-c2ccc[nH]2)n1,10.5% (inactive)
19,COc1cc(C(C)C)ccc1/C=C/C(=O)NC1=NCCS1,10.3% (inactive)
20,CC(C)c1ccc(/C=C\C(=O)NC2=NCCS2)cc1,-12.1% (inactive)
21,Cc1csc(NC(=O)c2ccc(COc3ncccc3F)o2)n1,-4.8% (inactive)
22,CN(C)C(=N)N=C(N)N,15.9% (inactive)
23,Cc1csc(NC(=O)c2ccc(CNc3ncccc3F)o2)n1,3.58% (inactive)

# Tested on: HMLE_sh_eGFP viability, CellTiter-Glo luminescence, 72 h
# Test: as above
# Conditions: not given
# Summary of the method: as §1
row,SMILES,AC50 [µM]
1,Cc1cccc(NCc2cccc(C(=O)Nc3nc(C)cs3)c2)n1,25
2,Cc1csc(NC(=O)c2cccc(COc3ccccc3F)c2)n1,12.4
3,Cc1csc(NC(=O)c2cccc(COc3cccc(Cl)c3)c2)n1,3.87
4,Cc1cccc(NCc2ccc(C(=O)Nc3nc(C)cs3)o2)n1,21.9
5,Cc1cccc(OCc2cccc(C(=O)Nc3nc(C)cs3)c2)c1,11.9
6,Cc1csc(NC(=O)c2cccc(COc3cccc(F)c3)c2)n1,2.2
7,Cc1csc(NC(=O)c2ccc(COc3cccc(OC(F)(F)F)c3)o2)n1,3.01
8,CC(C)c1ccc(/C=C/C(=O)n2ccc(-c3ccc[nH]3)n2)cc1,10.7
9,COc1cccc2c1C(=O)c1c(O)c3c(c(O)c1C2=O)C[C@@](O)(C(=O)CO)C[C@@H]3OC1C[C@H](N)[C@H](O)[C@H](C)O1 (some centres not stated),0.068
